From ChEMBL document CHEMBL1157421, “Tenacigenin B derivatives reverse P-glycoprotein-mediated multidrug resistance inHepG2/Dox cells” (J Nat Prod, 2008) come the findings set out here.

Experiment [1] has as its system HepG2/Dox. The experiment can be described thus: Reversal of P-glycoprotein-mediated multidrug resistance in human HepG2/Dox cells assessed as increase in sensitivity at 19.6 uM in presence of doxorubicin. Format: cell-based. The method in brief: (§1)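 Resistance reversal by SRB assay. IC50s of doxorubicin, vinblastine, puromycin or paclitaxel were measured with or without modulator, with modulator alone as negative control and verapamil as positive control. Fold sensitization is the ratio of drug IC50 without modulator to drug IC50 with it. HepG2/Dox cells were kept drug-free for at least 7 days before use. Assays were run at least three times (mean ± SD).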

Experiment [2] deals with HepG2. The experiment can be described thus: Reversal of P-glycoprotein-mediated drug resistance in human HepG2 cells assessed as increase in sensitivity at 39.2 uM in presence of vinblastine. The experiment is classed as cell-based. The method in brief: as §1
Experiment [3] has as its system HepG2/Dox. The experiment can be described thus: Reversal of P-glycoprotein-mediated multidrug resistance in human HepG2/Dox cells assessed as increase in sensitivity at 39.2 uM in presence of vinblastine. Format: cell-based. Put shortly: as §1
Experiment [4] deals with HepG2/Dox. The experiment can be described thus: Reversal of P-glycoprotein-mediated multidrug resistance in human HepG2/Dox cells assessed as increase in sensitivity at 39.2 uM in presence of puromycin. The experiment is classed as cell-based. Put shortly:
as §1

In experiment [5] the test system is HepG2/Dox. The experiment can be described thus: Reversal of P-glycoprotein-mediated multidrug resistance in human HepG2/Dox cells assessed as increase in sensitivity at 39.2 uM in presence of doxorubicin. The experiment is classed as cell-based. Put shortly: as §1
Experiment [6] deals with HepG2. The experiment can be described thus: Reversal of P-glycoprotein-mediated drug resistance in human HepG2 cells assessed as increase in sensitivity at 39.2 uM in presence of paclitaxel. The experiment is classed as cell-based. Put shortly: as §1
For experiment [7], the system named is HepG2/Dox. The experiment can be described thus: Reversal of P-glycoprotein-mediated multidrug resistance in human HepG2/Dox cells assessed as increase in sensitivity at 19.6 uM in presence of vinblastine. Format: cell-based. The method in brief: as §1
The nature of experiment [8]: Growth inhibition of multidrug resistant human HepG2/Dox cells at 80 uM. The experiment is classed as functional. The method in brief:
(§2)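 SRB growth assay. HepG2 and HepG2/Dox cells were grown in RPMI 1640 with 10% FBS at 37 °C and 5% CO2; resistant cells were kept drug-free for at least 7 days before use. IC50 was taken from the SRB assay, with at least three repeats, reported as mean ± SD.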

Experiment [9] has as its system HepG2/Dox. The experiment can be described thus: Reversal of P-glycoprotein-mediated multidrug resistance in human HepG2/Dox cells assessed as increase in sensitivity at 19.6 uM in presence of paclitaxel. The experiment is classed as cell-based. The method in brief: as §1
For experiment [10], the system named is HepG2. The experiment can be described thus: Growth inhibition of doxorubicin-sensitive human HepG2 cells at 80 uM. Format: functional. The method in brief:
as §2

The test system of experiment [11] is HepG2/Dox. The experiment can be described thus: Reversal of P-glycoprotein-mediated multidrug resistance in human HepG2/Dox cells assessed as increase in sensitivity at 19.6 uM in presence of puromycin. Format: cell-based. Put shortly:
as §1

For experiment [12], the system named is HepG2. The experiment can be described thus: Reversal of P-glycoprotein-mediated drug resistance in human HepG2 cells assessed as increase in sensitivity at 39.2 uM in presence of puromycin. The experiment is classed as cell-based. Put shortly: as §1
In experiment [13] the test system is HepG2/Dox. The experiment can be described thus: Reversal of P-glycoprotein-mediated multidrug resistance in human HepG2/Dox cells assessed as increase in sensitivity at 39.2 uM in presence of paclitaxel. Format: cell-based. The method in brief:
as §1

For experiment [14], the system named is HepG2. The experiment can be described thus: Reversal of P-glycoprotein-mediated drug resistance in human HepG2 cells assessed as increase in sensitivity at 39.2 uM in presence of doxorubicin. The experiment is classed as cell-based. Put shortly:
as §1

The nature of experiment [15]: Cell cycle arrest in multidrug resistant human HepG2/Dox cells assessed as accumulation in S phase at 1 uM. Format: functional, cell-based. The method in brief:
(§3)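 Flow-cytometric cell-cycle profiling. About 2 × 10^5 cells were seeded per dish and left overnight, then exposed to medium with or without drug for 48 h. Cells were fixed in 70% EtOH at -20 °C overnight and treated with RNase A (100 µg/mL, 37 °C, 30 min). They were then stained with propidium iodide (40 µg/mL final) at room temperature for 5-10 min and read on a FACSCalibur.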

Experiment [16] is described as follows: Cell cycle arrest in multidrug resistant human HepG2/Dox cells assessed as accumulation in G2/M phase at 10 uM. Format: functional, cell-based. The method in brief:
as §3

A short description of experiment [17]: Cell cycle arrest in multidrug resistant human HepG2/Dox cells assessed as accumulation in subG1 phase at 10 uM. The experiment is classed as functional, cell-based. Put shortly:
as §3

Experiment [18] can be described thus: Cell cycle arrest in multidrug resistant human HepG2/Dox cells assessed as accumulation in G0/G1 phase at 10 uM. Format: functional, cell-based. Put shortly: as §3
The test system of experiment [19] is HepG2. The experiment can be described thus: Cell cycle arrest in human HepG2 cells assessed as accumulation in G0/G1 phase at 0.2 uM. Format: functional. Put shortly:
(§4)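 Cells seeded at about 2 × 10^5 per dish and left overnight, then exposed to drug for 48 h. Collected, washed in PBS, fixed in 70% EtOH at -20 °C overnight, treated with RNase A (100 µg/mL) at 37 °C for 30 min, stained with propidium iodide (40 µg/mL final) at room temperature, and phase distribution read by flow cytometry.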

Experiment [20] can be described thus: Cell cycle arrest in multidrug resistant human HepG2/Dox cells assessed as accumulation in subG1 phase at 50 uM. The experiment is classed as functional, cell-based. Put shortly:
as §3

Experiment [21] deals with HepG2. The experiment can be described thus: Cell cycle arrest in human HepG2 cells assessed as accumulation in subG1 phase at 0.2 uM. Format: functional. The method in brief: as §4
Experiment [22] can be described thus: Cell cycle arrest in multidrug resistant human HepG2/Dox cells assessed as accumulation in subG1 phase at 1 uM. Format: functional, cell-based. Put shortly:
as §3

For experiment [23], the system named is HepG2. The experiment can be described thus: Cell cycle arrest in human HepG2 cells assessed as accumulation in S phase at 0.2 uM. The experiment is classed as functional. Put shortly:
as §4

The nature of experiment [24]: Cell cycle arrest in multidrug resistant human HepG2/Dox cells assessed as accumulation in S phase at 50 uM. Format: functional, cell-based. The method in brief:
as §3

Experiment [25] in a line: Cell cycle arrest in multidrug resistant human HepG2/Dox cells assessed as accumulation in G2/M phase at 50 uM. The experiment is classed as functional, cell-based. Put shortly: as §3
Experiment [26] is described as follows: Cell cycle arrest in multidrug resistant human HepG2/Dox cells assessed as accumulation in G2/M phase at 1 uM. Format: functional, cell-based. Put shortly:
as §3

The subject of experiment [27] is HepG2. The experiment can be described thus: Cell cycle arrest in human HepG2 cells assessed as accumulation in G2/M phase at 0.2 uM. Format: functional. Put shortly:
as §4

Experiment [28] in a line: Cell cycle arrest in multidrug resistant human HepG2/Dox cells assessed as accumulation in S phase at 10 uM. Format: functional, cell-based. Put shortly: as §3
The nature of experiment [29]: Cell cycle arrest in multidrug resistant human HepG2/Dox cells assessed as accumulation in G0/G1 phase at 50 uM. Format: functional, cell-based. The method in brief:
as §3

The nature of experiment [30]: Cell cycle arrest in multidrug resistant human HepG2/Dox cells assessed as accumulation in G0/G1 phase at 1 uM. The experiment is classed as functional, cell-based. Put shortly: as §3
Experiment [31] in a line: Growth inhibition of multidrug resistant human HepG2/Dox cells after 72 hrs by SRB assay. The experiment is classed as functional, cell-based. Put shortly: (§5)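 SRB growth assay giving IC50 values from at least three repeat experiments, reported as mean ± SD. HepG2/Dox is a doxorubicin-selected Pgp-overexpressing subline kept in 1.2 µM doxorubicin and grown drug-free for at least 7 days before use. Both lines grown in RPMI 1640 with 10% FBS at 37 °C, 5% CO2.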
(In SRB staining, fixed cells bind dye roughly in proportion to their protein.)

For experiment [32], the system named is HepG2. The experiment can be described thus: Growth inhibition of human HepG2 cells after 72 hrs by SRB assay. Format: functional, cell-based. The conditions noted are these: HepG2, 72 h. Put shortly: as §5

For `CC(=O)O[C@@H]1[C@@H](OC(=O)c2ccccc2)[C@@H]2[C@@]3(C)CC[C@H](O)C[C@@H]3CC[C@]23O[C@@]32CC[C@@H](C(C)=O)[C@@]12C` [11ALPHA-O-BENZOYL-12BETA-O-ACETYLTENACIGENIN B], the Ratio IC50 in the experiment with HepG2/Dox [1] came to 10.1; in the experiment on HepG2 [2], 0.9; with HepG2/Dox [3], 53.1; in the experiment on HepG2/Dox [4], 15.5; with HepG2/Dox [5], 15.6; in the experiment with HepG2 [6], 1. Besides, the Ratio IC50 turned out to be 13 in the experiment with HepG2/Dox [7]; 42.4 in the experiment with HepG2/Dox [9]; 8.1 in the experiment on HepG2/Dox [11]; 1 in the experiment on HepG2 [12]; 326 with HepG2/Dox [13]; 1.2 in the experiment on HepG2 [14]. Moreover, the inhibition at 80 µM (in experiment [8]; in the experiment with HepG2 [10]) was 50% in each case.
As for `COc1cccc2c1C(=O)c1c(O)c3c(c(O)c1C2=O)C[C@@](O)(C(=O)CO)C[C@@H]3O[C@H]1C[C@H](N)[C@H](O)[C@H](C)O1` [DOXORUBICIN], the Activity worked out at 7.7% in [15]; 60.8% in [16]; 3.4% in [17]; 24.8% in experiment [18]; 4.9% in the experiment with HepG2 [19]; 4.9% in [20]. Also, the Activity in the experiment on HepG2 [21] is 0.9%; in experiment [22], 2.4%; with HepG2 [23], 8.9%; in experiment [24], 5.6%; in experiment [25], 73.4%; in [26] it was 33.5%. For the same molecule, the Activity in the experiment on HepG2 [27] came to 76.6%; in [28], 6.9%; in experiment [29], 12%; in experiment [30], 51.3%. The IC50 (commonly the concentration that gives 50% inhibition) in [31] is 8600 nM; with HepG2 [32], 170 nM.
As to `CC(=O)O[C@H]1C(=O)[C@@]2(C)[C@H]([C@H](OC(=O)c3ccccc3)[C@]3(O)C[C@H](OC(=O)[C@H](O)[C@@H](NC(=O)c4ccccc4)c4ccccc4)C(C)=C1C3(C)C)[C@]1(OC(C)=O)CO[C@@H]1C[C@@H]2O` [PACLITAXEL], the IC50 in experiment [31] came out at 1400 nM; in the experiment with HepG2 [32], 5.9 nM.
For `COc1ccc(C[C@H](N)C(=O)N[C@H]2[C@@H](O)[C@H](n3cnc4c(N(C)C)ncnc43)O[C@@H]2CO)cc1` [PUROMYCIN] the same measures were 20200 nM and 210 nM.
Take `CC[C@]1(O)C[C@@H]2CN(CCc3c([nH]c4ccccc34)[C@@](C(=O)OC)(c3cc4c(cc3OC)N(C)[C@H]3[C@@](O)(C(=O)OC)[C@H](OC(C)=O)[C@]5(CC)C=CCN6CC[C@]43[C@@H]65)C2)C1` [VINBLASTINE]: the IC50 was found to be 260 nM in [31] and 0.26 nM in the experiment on HepG2 [32].
